Test results taken from PMC6688896 (Bioorganic & medicinal chemistry, 2018).
Read-outs that look alike come from different tables or passages of the source.

Tests used:
CRC240 PDX tumors = test: CRC240 PDX xenograft tumor growth; type: in vivo, NOD/SCID mice; conditions: vs vehicle, n = 3
How it was run: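 CRC240 PDX tissue washed and minced in PBS at 150 mg/ml, 200 μl implanted in NOD/SCID flanks. At about 100 mm3, mice randomized and dosed orally once daily for 11 days with test compound suspended at […] in 10% 1-methyl-2-pyrrolidinone/90% PEG300, or vehicle. Tumor size and body weight on days 0, 4, 8, 11; mean ± SEM, n = 3; two-tailed Student's t test vs vehicle.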

CCD841Co colonic cells = test: Oxygen consumption rate, Seahorse XFp analyzer; type: cell-based; conditions: 1 μM, vs DMSO control media
How it was run: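 CCD841Co cells seeded at 8000 cells/well in XFp miniplates and attached overnight (37 °C, 5% CO2). Basal OCR recorded, then 1 μM test compound or DMSO in media added. Mito Stress Test followed with sequential 1 μM oligomycin, 1 μM FCCP, and 0.5 μM rotenone plus antimycin A. Mean ± SD, n = 2.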

pAMPK in CCD841Co cells = test: Phospho-AMPK levels by Western blot; type: cell-based; conditions: whole cell lysate, vs DMSO control
How it was run: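 CCD841Co cells grown in MEM with 1 mM pyruvate, non-essential amino acids, 10% FBS. Plated at 0.27 million/well on poly-D-lysine-coated 12-well plates and attached overnight. Medium replaced with test compound or DMSO diluted in DMEM with 2 mM pyruvate and 2 mM L-glutamine. Lysed in Laemmli buffer; immunoblotted for phospho-AMPK (Thr172) and total AMPK, β-actin loading control.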

[1] = Plasma pharmacokinetics after oral dose; type: in vivo, NOD/SCID mice; conditions: DK419 1 mg/kg oral, mice
How it was run: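 Test compound at 0.2 mg/mL in 10% N-methylpyrrolidinone/90% PEG300, single oral 1 mg/kg to NOD/SCID mice (n = 4). Serial tail-vein blood into heparin, pre-dose to 72 h. Plasma extracted with ethyl acetate plus an internal standard analog, then LC/MS/MS; calibration range 2.4 (LLOQ) to 1000 ng/mL. Parameters from compartmental (first-order absorption/elimination) and non-compartmental analysis.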

[2] = Body weight in CRC240 PDX xenograft study; type: in vivo; conditions: DK419 1 mg/kg orally daily for 11 days, tumor-bearing NOD/SCID mice
six CRC tumor cell lines = test: MTS cell proliferation assay, panel of six CRC cell lines; type: cell-based; conditions: 72 h, read-out: IC50 values, range over the six CRC cell lines
How it was run: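 Six CRC lines, each in its own medium (Leibovitz's, McCoy's 5A, MEM or RPMI) with 10% FBS and penicillin-streptomycin. Seeded at 5000 cells/well, then exposed 72 h to test compound over 0.04–10 μM or 0.001–10 μM depending on compound. Viability by colorimetric MTS; IC50 from curve fitting.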

HCT116 cells = conditions: 0.5 and 1.5 μM; cited from earlier work
[3] = Niclosamide 200 mg/kg oral, mice, plasma, non-compartmental, cited from earlier work

| time for which plasma levels were sustained [1] | AUCinf ([1]; plasma, compartmental) | AUCinf/DOSE ([1]; plasma, compartmental) | CL/F ([1]; plasma, compartmental) | Vd/F ([1]; plasma, compartmental) | AUCinf ([1]; plasma, non-compartmental) | AUCinf/DOSE ([1]; plasma, non-compartmental) | CL/F ([1]; plasma, non-compartmental) | Vd/F (Vz) ([1]; plasma, non-compartmental) | AUC0-LAST ([1]; plasma, non-compartmental, 0–72 h) | IC50 (six CRC tumor cell lines) | Structure (SMILES) | growth of CRC240 PDX tumors (tumor volume) (CRC240 PDX tumors; DK419 1 mg/kg orally daily for 11 days) | oxygen consumption rate (CCD841Co colonic cells) | pAMPK levels by Western blot (pAMPK in CCD841Co cells) | body weight [2] | growth of CRC240 PDX tumors (tumor volume) (CRC240 PDX tumors; Niclosamide 72 mg/kg orally daily for 11 days) | oxygen consumption rate (HCT116 cells) | AUC0-LAST ([3]; 0–24 h) | AUCinf [3] |
| --- | --- | --- | --- | --- | --- | --- | --- | --- | --- | --- | --- | --- | --- | --- | --- | --- | --- | --- | --- |
| more than 24 hours | 16300 ng·h/mL (per kg BW) | 16.3 µg·h/mL (per mg) | 0.06 L/h (per kg BW) | 0.98 L (per kg BW) | 16900 ng·h/mL (per kg BW) | 16.9 µg·h/mL (per mg) | 0.06 L/h (per kg BW) | 0.80 (Vz) L (per kg BW) | 16.8 ( 0–72 h) h μg/mL (per kg BW) | 70 to 360 nM | O=C(Nc1ccc(C(F)(F)F)cc1)c1cc(Cl)cc2nc(C(F)(F)F)[nH]c12 [DK419, 6-chloro-2-(trifluoromethyl)-N-(4-(trifluoromethyl)phenyl)-1H-benzo[d]imidazole-4-carboxamide] | inhibited the growth of CRC240 PDX tumors compared to vehicle control | increases the rate of oxygen consumption | increased the levels of pAMPK | Neither DK419 nor Niclosamide produced a change in body weight | – | – | – | – |
| – | – | – | – | – | – | – | – | – | – | 110 to 2390 nM | O=C(Nc1ccc([N+](=O)[O-])cc1Cl)c1cc(Cl)ccc1O [Niclosamide, reference compound] | – | increases the oxygen consumption rate | increased pAMPK levels versus control | – | inhibited tumor growth | caused oxygen consumption rate to increase | 1.01 ( 0–24 h) h μg/mL (per kg BW) | 1020 ng·h/mL (per kg BW) |
